The source made the active and inactive calls. The rule behind the calls is not given here.

In ChEMBL document CHEMBL4007381, “Synthesis, X-ray crystal structure and anti-tumor activity of calix[n]arene polyhydroxyamine derivatives” (Eur J Med Chem, 2016) one finds inhibition of growth, IC50 and Activity data, which are given here for one compound.

Assay [1] has as its system A549. In words: Cytotoxicity against human A549 cells assessed as reduction in cell viability at 10 uM measured after 72 hrs by SRB assay relative to control. The format is functional. The following applies: A549, 72 h, read-out: GI. A digest of the protocol: (§1)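 Adherent cells were seeded at 1-5 × 10⁴/well and grown 24 h at 37 °C in 5% CO₂. They were treated at a single 10 µM concentration for 72 h in triplicate wells. Read-out was SRB staining after TCA fixation, with dye dissolved in Tris base and OD read at 565 nm. Viability was expressed relative to control.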
(In general: The SRB assay estimates cell density from bound dye.)

In assay [2] the test system is SK-OV-3. In words: Cytotoxicity against human SKOV3 cells assessed as reduction in cell viability at 10 uM measured after 72 hrs by SRB assay relative to control. The format is functional. The following applies: SK-OV-3, 72 h, read-out: GI. A digest of the protocol: as §1
Assay [3] relates to SW1990. In words: Cytotoxicity against human SW1990 cells assessed as reduction in cell viability at 10 uM measured after 72 hrs by SRB assay relative to control. The settings on record: SW1990, 72 h, read-out: GI. The format is functional. In short, it runs like this: as §1
For assay [4], the system named is HeLa. In words: Cytotoxicity against human HeLa cells assessed as reduction in cell viability at 10 uM measured after 72 hrs by SRB assay relative to control. It is filed as functional. The following applies: read-out: GI. A digest of the protocol: as §1
The subject of assay [5] is Raji. In words: Cytotoxicity against human Raji cells assessed as reduction in cell viability at 10 uM measured after 72 hrs by MTT assay relative to control. It is filed as functional. The following applies: read-out: GI. In short, it runs like this:
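Raji suspension cells were seeded at 1-5 × 10⁴/well and grown 24 h. They were treated at 10 µM for 72 h in triplicate wells. Read-out was MTT for 4 h, then solubilization in HCl/isopropanol/SDS overnight and OD at 550 nm, relative to control.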
In general terms: Formazan colour is commonly taken as a measure of viable cells.

For assay [6], the system named is MDA-MB-231. In words: Cytotoxicity against human MDA-MB-231 cells assessed as reduction in cell viability at 10 uM measured after 72 hrs by SRB assay relative to control. The following applies: MDA-MB-231, 72 h, read-out: GI. The format is functional. In short, it runs like this:
as §1

For assay [7], the system named is A549. In words: Cytotoxicity against human A549 cells assessed as reduction in cell viability measured after 72 hrs by SRB assay. It is filed as functional, cell-based. The following applies: A549, 72 h. In short, it runs like this: (§2)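 Adherent cells in log phase were seeded at 1-5 × 10⁴/well and grown 24 h at 37 °C in 5% CO₂. They were exposed to 10 concentrations for 72 h, three wells each, then fixed with TCA and stained with SRB. Bound dye was dissolved in Tris base and read at OD 565 nm. Survival was expressed relative to vehicle (100%). Means came from ≥3 independent experiments, and apparent IC50 was read from the dose-response curves.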

For assay [8], the system named is SK-OV-3. Briefly: Cytotoxicity against human SKOV3 cells assessed as reduction in cell viability measured after 72 hrs by SRB assay. It is filed as functional, cell-based. The following applies: SK-OV-3, 72 h. A digest of the protocol: as §2
For assay [9], the system named is SW1990. In words: Cytotoxicity against human SW1990 cells assessed as reduction in cell viability measured after 72 hrs by SRB assay. The following applies: SW1990, 72 h. It is filed as functional, cell-based. In short, it runs like this: as §2
Assay [10] has as its system HeLa. In words: Cytotoxicity against human HeLa cells assessed as reduction in cell viability measured after 72 hrs by SRB assay. It is filed as functional, cell-based. In short, it runs like this: as §2
The subject of assay [11] is Raji. In words: Cytotoxicity against human Raji cells assessed as reduction in cell viability measured after 72 hrs by MTT assay. The format is functional, cell-based. A digest of the protocol:
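Raji suspension cells (RPMI 1640, 10% FBS) were seeded at 1-5 × 10⁴/well and grown 24 h at 37 °C in 5% CO₂. They were exposed to 10 concentrations for 72 h in triplicate wells. MTT was added for 4 h, then HCl/isopropanol/SDS was added overnight, and OD was read at 550 nm. Data are means of ≥3 independent experiments, relative to vehicle, with apparent IC50 taken from the dose-response curves.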

The subject of assay [12] is MDA-MB-231. Briefly: Cytotoxicity against human MDA-MB-231 cells assessed as reduction in cell viability measured after 72 hrs by SRB assay. The format is functional, cell-based. The settings on record: MDA-MB-231, 72 h. A digest of the protocol: as §2
Assay [13] relates to SK-OV-3. Briefly: Cell cycle arrest in human SKOV3 cells assessed as accumulation at G0/G1 phase at 3 uM measured after 48 hrs by propidium iodide staining-based FACS analysis (reference value: 49.47 +/- 1.91%). The format is functional.
Assay [14] deals with SK-OV-3. Briefly: Cell cycle arrest in human SKOV3 cells assessed as accumulation at S phase at 3 uM measured after 48 hrs by propidium iodide staining-based FACS analysis(reference value: 37.31 +/- 3.48%). It is filed as functional. (In general: In flow cytometry, cells or beads pass a laser one at a time.)
For assay [15], the system named is SK-OV-3. Briefly: Cell cycle arrest in human SKOV3 cells assessed as decrease in accumulation at G2/M phase at 3 uM measured after 48 hrs by propidium iodide staining-based FACS analysis. It is filed as functional.
The test system of assay [16] is SK-OV-3. In words: Induction of apoptosis in human SKOV3 cells assessed as upregulation of caspase3 expression at 3 uM measured after 24 to 48 hrs by Hoechst-33342 staining-based immunofluorescent analysis relative to DMSO-control. It is filed as functional, cell-based. A digest of the protocol: (§3)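 SKOV3 cells in 24-well plates were given 3 µM compound or DMSO. They were fixed with 4% paraformaldehyde for 20 min, permeabilized with 0.3% Triton X-100 for 10 min and blocked with sheep serum. Primary antibody (caspase-3, p53, Bcl-2 or Bax) was applied overnight at 4 °C, then fluorescein-conjugated secondary for 1 h and Hoechst 33342 for 15 min. Slides were imaged by fluorescence microscopy.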

Assay [17] has as its system SK-OV-3. In words: Induction of apoptosis in human SKOV3 cells assessed as upregulation of p53 expression at 3 uM measured after 24 to 48 hrs by Hoechst-33342 staining-based immunofluorescent analysis relative to DMSO-control. The format is functional, cell-based. In short, it runs like this: as §3
The test system of assay [18] is SK-OV-3. Briefly: Induction of apoptosis in human SKOV3 cells assessed as downregulation of Bcl2 expression at 3 uM measured after 24 to 48 hrs by Hoechst-33342 staining-based immunofluorescent analysis relative to DMSO-control. It is filed as functional, cell-based. In short, it runs like this: as §3
For assay [19], the system named is SK-OV-3. In words: Induction of apoptosis in human SKOV3 cells assessed as effect on Bax expression at 3 uM measured after 24 to 48 hrs by Hoechst-33342 staining-based immunofluorescent analysis relative to DMSO-control. It is filed as functional, cell-based. In short, it runs like this:
as §3

As for `CC(C)(C)c1cc2c(O)c(c1)Cc1cc(C(C)(C)C)cc(c1OCC(=O)NCCO)Cc1cc(C(C)(C)C)cc(c1O)Cc1cc(C(C)(C)C)cc(c1OCC(=O)NCCO)C2`, the inhibition of growth at 10 µM in the assay with A549 [1] came to 89%; in the assay with SK-OV-3 [2], 97%; in the assay on SW1990 [3], 95%; in the assay with HeLa [4] it was 100%; in the assay with Raji [5], 100%; in the assay with MDA-MB-231 [6] it was 99%. The IC50 (as a rule, the point on the concentration scale where inhibition reaches its midpoint) is 4 µM in the assay on A549 [7]; 2.8 µM with SK-OV-3 [8]; 4.3 µM in the assay on SW1990 [9]; 2.7 µM in the assay with HeLa [10]; 5 µM with Raji [11]; 5.3 µM in the assay on MDA-MB-231 [12]. The Activity with SK-OV-3 [13] came out at 64.25%; with SK-OV-3 [14], 24.19%. Besides, the result in the assay on SK-OV-3 [15], in the assay with SK-OV-3 [16], in the assay on SK-OV-3 [17] and in the assay with SK-OV-3 [18] was Active. In addition, the outcome in the assay on SK-OV-3 [19] was inactive.
